What was measured:
[1] = target: Tyrosine-protein kinase ABL2 (Homo sapiens) (UniProt P42684); test: Inhibition of human Arg (38 to end residues) assessed as residual activity at 10 uM using EAIYAAPFAKKK as substrate incubated for 40 mins in presence of [gamma-33ATP] by scintillation counting based radiometry assay relative to control
[2] = target: Receptor tyrosine-protein kinase erbB-4 (Homo sapiens) (UniProt Q15303); test: Inhibition of recombinant human ERBB4 (706 to 991 residues) assessed as residual activity at 10 uM using poly(Glu, Tyr) 4:1 as substrate at 40 mins in presence of [gamma-33ATP] by scintillation counting based radiometry assay relative to control
[3] = target: Serine/threonine-protein kinase NIM1 (Homo sapiens) (UniProt Q8IY84); test: Inhibition of recombinant full length human NIM1 assessed as residual activity at 10 uM using KKKVSRSGLYRSPSMPENLNRPR as substrate measured after 40 mins in presence of [gamma33P]ATP by scintillation counting based radiometry assay relative to control
Serine/threonine-protein kinase NIM1 (Homo sapiens), sequence (Q8IY84 whole entry): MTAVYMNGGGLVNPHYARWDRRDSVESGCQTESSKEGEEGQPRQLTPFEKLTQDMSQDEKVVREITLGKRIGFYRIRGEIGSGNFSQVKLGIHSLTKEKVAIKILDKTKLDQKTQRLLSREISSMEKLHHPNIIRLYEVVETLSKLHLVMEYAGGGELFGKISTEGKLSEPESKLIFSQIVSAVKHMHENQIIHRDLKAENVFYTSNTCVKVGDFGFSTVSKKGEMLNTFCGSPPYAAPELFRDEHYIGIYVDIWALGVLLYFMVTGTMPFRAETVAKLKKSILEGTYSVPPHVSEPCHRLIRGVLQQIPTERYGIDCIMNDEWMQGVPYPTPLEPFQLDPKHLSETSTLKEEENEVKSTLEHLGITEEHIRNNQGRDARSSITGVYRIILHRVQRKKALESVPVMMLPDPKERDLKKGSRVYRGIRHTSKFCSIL

[4] = target: Tyrosine-protein kinase Fes/Fps (Homo sapiens) (UniProt P07332); test: Inhibition of recombinant human FES (2 to end residues) assessed as residual activity at 10 uM using poly(Glu, Tyr) 4:1 as substrate at 40 mins in presence of [gamma-33ATP] by scintillation counting based radiometry assay relative to control
Tyrosine-protein kinase Fes/Fps (Homo sapiens), sequence (P07332 whole entry, the tested form may be a part, canonical isoform): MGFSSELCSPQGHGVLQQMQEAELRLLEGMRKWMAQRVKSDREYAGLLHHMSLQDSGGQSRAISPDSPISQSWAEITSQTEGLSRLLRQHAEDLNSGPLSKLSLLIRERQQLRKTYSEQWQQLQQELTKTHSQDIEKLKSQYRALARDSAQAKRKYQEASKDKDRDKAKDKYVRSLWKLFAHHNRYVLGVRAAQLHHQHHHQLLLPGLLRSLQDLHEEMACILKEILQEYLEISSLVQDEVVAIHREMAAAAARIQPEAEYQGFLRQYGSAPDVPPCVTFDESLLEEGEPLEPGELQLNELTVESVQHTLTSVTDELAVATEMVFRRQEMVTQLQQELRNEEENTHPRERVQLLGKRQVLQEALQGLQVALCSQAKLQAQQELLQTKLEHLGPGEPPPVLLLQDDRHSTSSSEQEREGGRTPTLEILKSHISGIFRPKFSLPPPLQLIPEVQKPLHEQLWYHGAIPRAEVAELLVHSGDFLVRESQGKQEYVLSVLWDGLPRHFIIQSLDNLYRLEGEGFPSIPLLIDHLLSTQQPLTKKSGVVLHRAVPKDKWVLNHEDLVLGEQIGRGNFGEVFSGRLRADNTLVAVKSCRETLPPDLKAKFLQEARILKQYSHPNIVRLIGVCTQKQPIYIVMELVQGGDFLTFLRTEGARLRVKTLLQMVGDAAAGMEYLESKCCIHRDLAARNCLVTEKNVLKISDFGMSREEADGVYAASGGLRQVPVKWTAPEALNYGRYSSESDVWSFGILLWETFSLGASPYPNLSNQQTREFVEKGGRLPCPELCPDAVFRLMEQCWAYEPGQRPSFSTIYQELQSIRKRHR

[5] = tested on: Casein kinase I isoform gamma-3 (Homo sapiens), Q9Y6M4 [UNDEFINED MUTATION]; test: Inhibition of recombinant human CK1gamma3 K91E/R174G/E302D mutant (1 to 330 residues) assessed as residual activity at 10 uM using KRRRALS(p)VASLPGL as substrate incubated for 40 mins in presence of [gamma-33ATP] by scintillation counting based radiometry assay relative to control
[6] = target: Protein kinase C epsilon type (Homo sapiens) (UniProt Q02156); test: Inhibition of recombinant human PKCepsilon (2 to end residues) assessed as residual activity at 10 uM using ERMRPRKRQGSVRRRV as substrate incubated for 40 mins in presence of [gamma33P]ATP by scintillation counting based radiometry assay relative to control
[7] = target: Tyrosine-protein kinase HCK (Homo sapiens) (UniProt P08631); test: Inhibition of human HCK activated (230 to 497 residues) assessed as residual activity at 10 uM using GGMEDIYFEFMGGKKK as substrate after 40 mins by [gamma-33ATP] radiometric assay relative to control
Tyrosine-protein kinase HCK (Homo sapiens), sequence (P08631 2-526 limits assumed): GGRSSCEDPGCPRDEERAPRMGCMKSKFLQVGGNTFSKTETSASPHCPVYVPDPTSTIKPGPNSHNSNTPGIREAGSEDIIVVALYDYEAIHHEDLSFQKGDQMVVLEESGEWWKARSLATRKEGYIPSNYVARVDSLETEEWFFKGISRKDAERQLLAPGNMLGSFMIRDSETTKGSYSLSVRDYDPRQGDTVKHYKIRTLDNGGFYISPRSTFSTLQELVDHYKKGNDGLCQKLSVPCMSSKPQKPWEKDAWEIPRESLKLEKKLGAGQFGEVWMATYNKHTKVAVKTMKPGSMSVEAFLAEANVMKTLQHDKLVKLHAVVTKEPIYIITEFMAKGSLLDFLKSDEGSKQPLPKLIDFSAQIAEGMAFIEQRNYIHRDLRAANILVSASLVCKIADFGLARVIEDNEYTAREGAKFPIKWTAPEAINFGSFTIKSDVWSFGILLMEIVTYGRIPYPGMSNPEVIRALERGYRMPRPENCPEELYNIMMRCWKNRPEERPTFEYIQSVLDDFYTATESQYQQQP

[8] = target: Casein kinase II subunit alpha (Homo sapiens) (UniProt P68400); test: Inhibition of recombinant full length human CK2alpha1 assessed as residual activity at 10 uM using RRRDDDSDDD as substrate incubated 40 mins in presence of [gamma-33ATP] by scintillation counting based radiometry assay relative to control
Casein kinase II subunit alpha (Homo sapiens), sequence (P68400 whole entry, looked up): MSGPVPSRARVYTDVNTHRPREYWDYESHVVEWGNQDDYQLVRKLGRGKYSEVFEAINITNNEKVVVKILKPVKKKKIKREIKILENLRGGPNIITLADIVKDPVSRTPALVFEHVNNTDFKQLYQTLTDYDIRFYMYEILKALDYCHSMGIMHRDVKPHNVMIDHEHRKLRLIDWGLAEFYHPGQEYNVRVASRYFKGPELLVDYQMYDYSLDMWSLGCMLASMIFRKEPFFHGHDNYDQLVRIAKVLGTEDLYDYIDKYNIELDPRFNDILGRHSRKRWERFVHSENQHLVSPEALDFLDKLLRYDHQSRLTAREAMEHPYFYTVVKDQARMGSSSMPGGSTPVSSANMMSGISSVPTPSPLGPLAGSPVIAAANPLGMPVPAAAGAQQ

[9] = target: Proto-oncogene tyrosine-protein kinase Src (Homo sapiens) (UniProt P12931); test: Inhibition of recombinant human C-Src assessed as residual activity at 10 uM Cdc2 peptide as substrate incubated 40 mins in presence of [gamma-33ATP] by scintillation counting based radiometry assay relative to control
[10] = target: Serine/threonine-protein kinase mTOR (Homo sapiens) (UniProt P42345); test: Inhibition of recombinant full length human mTOR assessed as residual activity at 10 uM measured after 40 mins in presence of [gamma33P]ATP by scintillation counting based radiometry assay relative to control
Homo sapiens [11] = species on record: Homo sapiens; test: Inhibition of recombinant human full length PI3K p120gamma R459Q mutant assessed as residual activity at 10 uM using phosphatidylinositol-4, 5-bisphosphate as substrate incubated for 40 mins in presence of [gamma33P]ATP by scintillation counting based radiometry assay relative to control
[12] = target: Ephrin type-A receptor 4 (Homo sapiens) (UniProt P54764); test: Inhibition of recombinant human EphA4 (601 to 892 residues) assessed as residual activity at 10 uM using poly(Glu, Tyr) 4:1 as substrate at 40 mins in presence of [gamma-33ATP] by scintillation counting based radiometry assay relative to control
Ephrin type-A receptor 4 (Homo sapiens), sequence (P54764 whole entry, the tested form may be a part): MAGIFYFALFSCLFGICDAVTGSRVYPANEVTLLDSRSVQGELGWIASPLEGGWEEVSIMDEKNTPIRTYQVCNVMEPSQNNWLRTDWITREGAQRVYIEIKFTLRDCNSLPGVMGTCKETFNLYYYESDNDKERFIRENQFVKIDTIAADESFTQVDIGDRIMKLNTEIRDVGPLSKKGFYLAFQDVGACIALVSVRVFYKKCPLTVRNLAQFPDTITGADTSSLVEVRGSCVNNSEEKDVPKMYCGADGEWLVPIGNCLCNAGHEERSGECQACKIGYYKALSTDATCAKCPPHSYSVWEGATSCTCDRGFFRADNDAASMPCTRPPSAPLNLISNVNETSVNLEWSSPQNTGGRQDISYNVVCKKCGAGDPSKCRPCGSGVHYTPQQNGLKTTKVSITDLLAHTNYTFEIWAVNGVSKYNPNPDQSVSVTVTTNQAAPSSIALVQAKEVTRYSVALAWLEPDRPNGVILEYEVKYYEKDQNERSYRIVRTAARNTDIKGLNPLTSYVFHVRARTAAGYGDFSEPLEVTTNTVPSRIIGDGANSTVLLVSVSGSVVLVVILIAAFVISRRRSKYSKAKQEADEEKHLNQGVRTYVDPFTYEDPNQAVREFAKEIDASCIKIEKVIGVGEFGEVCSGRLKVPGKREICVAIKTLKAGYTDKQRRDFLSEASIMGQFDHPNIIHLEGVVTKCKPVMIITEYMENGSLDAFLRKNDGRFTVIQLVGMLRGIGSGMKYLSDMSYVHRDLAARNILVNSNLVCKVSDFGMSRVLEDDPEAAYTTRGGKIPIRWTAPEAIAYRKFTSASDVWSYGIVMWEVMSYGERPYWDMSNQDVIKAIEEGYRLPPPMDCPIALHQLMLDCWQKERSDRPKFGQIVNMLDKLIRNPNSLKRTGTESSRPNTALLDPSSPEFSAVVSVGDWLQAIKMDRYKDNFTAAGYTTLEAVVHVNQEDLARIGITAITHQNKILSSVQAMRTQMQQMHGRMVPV

[13] = target: Mitogen-activated protein kinase 12 (Homo sapiens) (UniProt P53778); test: Inhibition of recombinant human full length SAPK3 assessed as residual activity at 10 uM using myelin basic protein as substrate incubated for 40 mins in presence of [gamma33P]ATP by scintillation counting based radiometry assay relative to control
[14] = target: Serine/threonine-protein kinase PAK 3 (Homo sapiens) (UniProt O75914); test: Inhibition of recombinant full-length human PAK3 assessed as residual activity at 10 uM using RRRLSFAEPG as substrate measured after 40 mins in presence of [gamma33P]ATP by scintillation counting based radiometry assay relative to control
Mus musculus = species on record: Mus musculus; test: Inhibition of mouse ABL1 L782P/G784R/W785L/L786V mutant (27 to end residues) at 10 uM using EAIYAAPFAKKK as substrate incubated for 40 mins in presence of [gamma-33ATP] by scintillation counting based radiometry assay relative to control; parameters: scale not given: the % may be the effect or the level left
[15] = target: Serine/threonine-protein kinase 4 (Homo sapiens) (UniProt Q13043); test: Inhibition of recombinant full-length human MST1 assessed as residual activity at 10 uM using KKSRGDYMTMQIG as substrate measured after 40 mins in presence of [gamma33P]ATP by scintillation counting based radiometry assay relative to control
Serine/threonine-protein kinase 4 (Homo sapiens), sequence (Q13043 whole entry): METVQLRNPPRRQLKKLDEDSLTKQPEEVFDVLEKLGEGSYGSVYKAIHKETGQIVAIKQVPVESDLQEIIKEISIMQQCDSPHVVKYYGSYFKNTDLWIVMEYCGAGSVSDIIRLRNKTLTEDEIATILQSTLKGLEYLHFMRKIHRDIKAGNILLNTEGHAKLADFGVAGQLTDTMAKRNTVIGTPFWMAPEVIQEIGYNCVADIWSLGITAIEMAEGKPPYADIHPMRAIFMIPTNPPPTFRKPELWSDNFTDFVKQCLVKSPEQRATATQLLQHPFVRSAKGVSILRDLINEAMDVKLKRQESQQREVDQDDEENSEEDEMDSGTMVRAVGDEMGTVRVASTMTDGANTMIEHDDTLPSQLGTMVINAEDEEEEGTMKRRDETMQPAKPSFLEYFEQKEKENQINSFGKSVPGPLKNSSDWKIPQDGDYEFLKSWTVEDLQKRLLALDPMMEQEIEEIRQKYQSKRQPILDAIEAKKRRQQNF
Summary of the method: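 Outsourced kinase profiling of MST1 by a commercial service (Eurofins); activity reported as mean ± SEM of 2 replicates.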

[16] = tested on: Hepatocyte growth factor receptor (Homo sapiens), P08581 [M1250T]; test: Inhibition of recombinant human MET A1209G/V1290L/M1268T mutant (974 to end residues) assessed as residual activity at 10 uM using KKKGQEEEYVFIE as substrate incubated for 40 mins in presence of [gamma-33ATP by scintillation counting based radiometry assay relative to control
[17] = tested on: RAC-gamma serine/threonine-protein kinase (Homo sapiens), Q9Y243 [S472D]; test: Inhibition of recombinant human PKBgamma S472D mutant (117 to end residues) assessed as residual activity at 10 uM using GRPRTSSFAEGKK as substrate incubated for 40 mins in presence of [gamma33P]ATP by scintillation counting based radiometry assay relative to control
RAC-gamma serine/threonine-protein kinase (Homo sapiens), Q9Y243 [S472D], sequence (Q9Y243 whole entry S472D): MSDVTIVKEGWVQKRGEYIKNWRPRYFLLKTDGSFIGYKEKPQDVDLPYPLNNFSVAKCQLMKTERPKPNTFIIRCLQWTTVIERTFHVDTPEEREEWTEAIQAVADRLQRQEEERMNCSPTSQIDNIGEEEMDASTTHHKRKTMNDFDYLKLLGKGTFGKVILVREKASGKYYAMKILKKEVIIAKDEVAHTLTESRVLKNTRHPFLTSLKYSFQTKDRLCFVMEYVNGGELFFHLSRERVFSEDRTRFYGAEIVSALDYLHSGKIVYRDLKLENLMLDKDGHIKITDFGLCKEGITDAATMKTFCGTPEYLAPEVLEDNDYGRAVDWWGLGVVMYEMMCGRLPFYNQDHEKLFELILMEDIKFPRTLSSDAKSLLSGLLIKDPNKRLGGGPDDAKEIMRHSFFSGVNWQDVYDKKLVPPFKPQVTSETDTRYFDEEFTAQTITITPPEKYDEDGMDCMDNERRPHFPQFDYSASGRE

[18] = tested on: Calcium/calmodulin-dependent protein kinase kinase 2 (Homo sapiens), Q96RR4 [T85S]; test: Inhibition of recombinant full length human CaMKK2 T85S mutant assessed as residual activity at 10 uM using […] incubated for 40 mins in presence of [gamma-33ATP] by scintillation counting based radiometry assay relative to control
Calcium/calmodulin-dependent protein kinase kinase 2 (Homo sapiens), Q96RR4 [T85S], sequence (Q96RR4 whole entry T85S): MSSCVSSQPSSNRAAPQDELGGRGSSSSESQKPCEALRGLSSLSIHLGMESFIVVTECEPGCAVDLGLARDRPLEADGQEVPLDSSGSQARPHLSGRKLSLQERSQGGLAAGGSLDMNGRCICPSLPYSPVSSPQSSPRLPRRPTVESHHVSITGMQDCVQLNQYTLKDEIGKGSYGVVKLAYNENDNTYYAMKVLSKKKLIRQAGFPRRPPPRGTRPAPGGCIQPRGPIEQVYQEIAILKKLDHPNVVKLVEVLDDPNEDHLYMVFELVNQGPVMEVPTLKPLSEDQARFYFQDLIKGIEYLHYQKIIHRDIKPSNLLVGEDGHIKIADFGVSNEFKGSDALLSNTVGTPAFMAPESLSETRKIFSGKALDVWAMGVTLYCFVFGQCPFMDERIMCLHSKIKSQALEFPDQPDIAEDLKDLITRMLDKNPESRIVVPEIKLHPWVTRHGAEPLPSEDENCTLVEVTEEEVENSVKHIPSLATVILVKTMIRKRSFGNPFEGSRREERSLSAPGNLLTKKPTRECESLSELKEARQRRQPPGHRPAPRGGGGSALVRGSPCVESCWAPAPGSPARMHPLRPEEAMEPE

Homo sapiens [19] = species on record: Homo sapiens; test: Inhibition of recombinant human EphB2 A848S/K918E mutant (560 to end residues) assessed as residual activity at 10 uM using KTFCGTPEYLAPEVRREPRILSEEEQEMFRDFDYIADWC as substrate at 40 mins in presence of [gamma-33ATP] by scintillation counting based radiometry assay relative to control

C[C@@H](c1ccccc1)n1nnc2cnc3ccc(-c4cnc5[nH]ccc5c4)cc3c21 was tested, and the Activity [1] was 1%, the Activity [2] was 73% and the Activity [3] was 99%. It also gave an Activity [4] of 41%, an Activity [5] of 45% and an Activity [6] of 97%. It also gave an Activity [7] of 21%, an Activity [8] of 68% and an Activity [9] of 27%. It also gave an Activity [10] of -7%, an Activity (Homo sapiens [11]) of 16% and an Activity [12] of 81%. For the same compound, the Activity [13] was 91%, the Activity [14] was 136% and the Activity (Mus musculus) was 0%. It also gave an Activity [15] of 73%, an Activity [16] of 45% and an Activity [17] of 48%. It also gave an Activity [18] of 79% and an Activity (Homo sapiens [19]) of 83%.

Reference: ChEMBL document CHEMBL4334471, “Discovery of 1,8-disubstituted-[1,2,3]triazolo[4,5-c]quinoline derivatives as a new class of Hippo signaling pathway inhibitors” (Bioorg Med Chem Lett, 2019)
